Results of several laboratories.
Protocols differ between the studies behind these lines. pIC50: −log10 of the molar value. In brackets after ≈: the same amount, converted by molar mass.

`Cc1ccn2c(C(=O)N3CCN(CCn4cc(-c5ccc(C(C)(C)C)cc5)nn4)CC3)c(C)nc2c1` has a pIC50 of 4.82 (Leishmania major; parasite growth, resazurin; 72 h, promastigote).
The MIC of `Cc1ccc2nc(-c3ccc([N+](=O)[O-])cc3)n(Cc3ccccc3Cl)c2c1` is reported as 64 µg/mL (Enterococcus faecalis; microbial growth, broth dilution; ATCC29212).
`CC1(C)S[C@@H]2[C@H](NC(=O)[C@H](N)c3ccccc3)C(=O)N2[C@H]1C(=O)O` has an inhibition of 100% (Enterococcus faecalis; microbial growth, agar dilution; ATCC33186; 26.93 µM).
For `Cc1nc2ccc(Cl)cn2c1C(=O)N1CCN(Cc2cn(-c3ccc([N+](=O)[O-])cc3)nn2)CC1`, the pIC50 was < 3.60 (Leishmania major; parasite growth, resazurin; 72 h, promastigote).
The MIC of `CC1=NN(CNc2ccc(Cl)cc2)C(=O)C1=NNn1c(-c2ccccc2)nc2ccccc2c1=O` is reported as 51.5 µM (Aspergillus fumigatus; microbial growth, broth dilution).
`C[C@@H](c1ncncc1F)[C@](O)(Cn1cncn1)c1ccc(F)cc1F` gave a pIC50 of 4.42 (Acanthamoeba griffini; parasite growth, resazurin; 7 days).
`CCCc1cn(CCN2CCN(C(=O)c3c(C)nc4cc(C)ccn34)CC2)nn1` gave a pIC50 of 3.75 (Leishmania major; parasite growth, resazurin; 72 h, promastigote).
The MIC of `O=C(O)c1cn(C2CC2)c2cc(N3CCNCC3)c(F)cc2c1=O` is reported as 8 µg/mL (Enterococcus faecalis; microbial growth, broth dilution; ATCC29212).
The MIC of `O=C1NN=C(N=Cc2ccc(O)cc2O)C1=NNn1c(-c2ccccc2)nc2ccccc2c1=O` is reported as 53.5 µM (Aspergillus fumigatus; microbial growth, broth dilution).
With `Cc1nc2ccc(Cl)cn2c1C(=O)N1CCN(Cc2cn(-c3ccccc3Cl)nn2)CC1` the pIC50 was 4.04 (Leishmania major; parasite growth, resazurin; 72 h, promastigote).
For `Cc1ccc2nc(-c3ccncc3)[nH]c2c1`, the MIC was 64 µg/mL (Enterococcus faecalis; microbial growth, broth dilution; ATCC29212).
`CCc1ccc(-n2cc(CN3CCN(C(=O)c4c(C)nc5cc(C)ccn45)CC3)nn2)cc1` has a pIC50 of 4.13 (Leishmania major; parasite growth, resazurin; 72 h, promastigote).
`C=CCn1c(-c2ccc([N+](=O)[O-])cc2)nc2ccccc21` has an MIC of 64 µg/mL (Enterococcus faecalis; microbial growth, broth dilution; ATCC29212).
`Cc1ccc(C)n1-c1ccc(-c2nnc(S)s2)cc1` has an MIC of 1 µg/mL (Enterococcus faecalis; microbial growth, broth dilution; ATCC14506; 18 h).
`Fc1ccc(-c2nc3ccccc3[nH]2)cc1` has an MIC of 256 µg/mL (Enterococcus faecalis; microbial growth, broth dilution; ATCC29212).
`C[C@@H]1[C@H](O)[C@@H](C)/C=C/C=C/C=C/C=C/C=C/C=C/C=C/[C@H](O[C@@H]2O[C@H](C)[C@@H](O)[C@H](N)[C@@H]2O)C[C@@H]2O[C@](O)(C[C@@H](O)C[C@@H](O)[C@H](O)CC[C@@H](O)C[C@@H](O)CC(=O)O[C@H]1C)C[C@H](O)[C@H]2C(=O)O` has an MFC of 2.57 µM (≈ 2.37 µg/mL) (Aspergillus fumigatus; microbial killing; ATCC204305).
`CCCCCCCCCCCCCCCCOP(=O)([O-])OCC[N+](C)(C)C` gave a pIC50 of 4.90 (Leishmania major; parasite growth, resazurin; 72 h, promastigote).
`CN(C)N1C(=O)c2ccccc2C1CB1OC(C)(C)C(C)(C)O1` (centres unmarked) has a pIC50 of 3.62 (Leishmania major; parasite growth; promastigote).
The MIC of `Cc1ccc2nc(-c3ccc(Cl)c(Cl)c3)[nH]c2c1` is reported as 16 µg/mL (Enterococcus faecalis; microbial growth, broth dilution; ATCC29212).
`C#CCCCCCCCCC=CCC(O)CC(O)CO` (centres unmarked) has an IC50 of > 8 µg/mL (Aspergillus fumigatus; microbial growth, resazurin; ATCC204305).
